The target in assay [1] is Ephrin type-A receptor 7 (Homo sapiens) (UniProt Q15375). The assay can be described thus: Inhibition of human recombinant EphA7 at 15 nM in presence of ATP by radiometric assay relative to control.
Assay [2] concerns the target Cyclin-dependent kinase 12 (Homo sapiens) (UniProt Q9NYV4). Nature of the assay: Inhibition of human recombinant CRK7 at 15 nM in presence of ATP by radiometric assay relative to control.
Assay [3] addresses TRAF2 and NCK-interacting protein kinase (Homo sapiens) (UniProt Q9UKE5). Nature of the assay: Inhibition of human recombinant TNIK at 15 nM related to control ULK1.
Assay [4] addresses T1, Serine/threonine-protein kinase A-Raf (Homo sapiens) (UniProt P10398).
T1 sequence (whole entry): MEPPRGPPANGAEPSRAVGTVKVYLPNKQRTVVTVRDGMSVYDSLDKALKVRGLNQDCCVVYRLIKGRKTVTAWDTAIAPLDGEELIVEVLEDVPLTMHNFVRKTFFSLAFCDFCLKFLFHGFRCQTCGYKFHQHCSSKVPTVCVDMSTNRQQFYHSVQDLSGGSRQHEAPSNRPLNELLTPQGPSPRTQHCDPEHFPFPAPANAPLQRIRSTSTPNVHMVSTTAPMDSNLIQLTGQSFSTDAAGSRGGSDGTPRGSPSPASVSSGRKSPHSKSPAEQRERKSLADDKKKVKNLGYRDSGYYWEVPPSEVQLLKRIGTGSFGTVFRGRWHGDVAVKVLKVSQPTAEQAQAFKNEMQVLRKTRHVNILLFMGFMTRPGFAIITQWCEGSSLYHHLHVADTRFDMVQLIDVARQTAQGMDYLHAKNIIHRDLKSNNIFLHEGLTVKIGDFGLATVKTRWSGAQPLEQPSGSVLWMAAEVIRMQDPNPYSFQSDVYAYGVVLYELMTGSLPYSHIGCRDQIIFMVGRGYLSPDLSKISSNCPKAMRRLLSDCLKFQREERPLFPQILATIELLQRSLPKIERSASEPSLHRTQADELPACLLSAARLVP
Nature of the assay: Inhibition of human recombinant ARAF at 15 nM related to control ULK1. In short, it runs like this:
(§1)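 Panel of 327 recombinant human kinases, each assayed in vitro by radiometric activity assay in duplicate at a single inhibitor concentration per compound, chosen with reference to its ULK1 inhibition. Activity remaining was expressed as percent of vehicle control, and percent inhibition was calculated as 100 minus percent activity remaining.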

Assay [5] deals with Homeodomain-interacting protein kinase 3 (Homo sapiens) (UniProt Q9H422). The assay can be described thus: Inhibition of human recombinant HIPK3 at 40 nM in presence of ATP by radiometric assay relative to control.
Homeodomain-interacting protein kinase 3 (Homo sapiens), sequence (Q9H422 whole entry, looked up): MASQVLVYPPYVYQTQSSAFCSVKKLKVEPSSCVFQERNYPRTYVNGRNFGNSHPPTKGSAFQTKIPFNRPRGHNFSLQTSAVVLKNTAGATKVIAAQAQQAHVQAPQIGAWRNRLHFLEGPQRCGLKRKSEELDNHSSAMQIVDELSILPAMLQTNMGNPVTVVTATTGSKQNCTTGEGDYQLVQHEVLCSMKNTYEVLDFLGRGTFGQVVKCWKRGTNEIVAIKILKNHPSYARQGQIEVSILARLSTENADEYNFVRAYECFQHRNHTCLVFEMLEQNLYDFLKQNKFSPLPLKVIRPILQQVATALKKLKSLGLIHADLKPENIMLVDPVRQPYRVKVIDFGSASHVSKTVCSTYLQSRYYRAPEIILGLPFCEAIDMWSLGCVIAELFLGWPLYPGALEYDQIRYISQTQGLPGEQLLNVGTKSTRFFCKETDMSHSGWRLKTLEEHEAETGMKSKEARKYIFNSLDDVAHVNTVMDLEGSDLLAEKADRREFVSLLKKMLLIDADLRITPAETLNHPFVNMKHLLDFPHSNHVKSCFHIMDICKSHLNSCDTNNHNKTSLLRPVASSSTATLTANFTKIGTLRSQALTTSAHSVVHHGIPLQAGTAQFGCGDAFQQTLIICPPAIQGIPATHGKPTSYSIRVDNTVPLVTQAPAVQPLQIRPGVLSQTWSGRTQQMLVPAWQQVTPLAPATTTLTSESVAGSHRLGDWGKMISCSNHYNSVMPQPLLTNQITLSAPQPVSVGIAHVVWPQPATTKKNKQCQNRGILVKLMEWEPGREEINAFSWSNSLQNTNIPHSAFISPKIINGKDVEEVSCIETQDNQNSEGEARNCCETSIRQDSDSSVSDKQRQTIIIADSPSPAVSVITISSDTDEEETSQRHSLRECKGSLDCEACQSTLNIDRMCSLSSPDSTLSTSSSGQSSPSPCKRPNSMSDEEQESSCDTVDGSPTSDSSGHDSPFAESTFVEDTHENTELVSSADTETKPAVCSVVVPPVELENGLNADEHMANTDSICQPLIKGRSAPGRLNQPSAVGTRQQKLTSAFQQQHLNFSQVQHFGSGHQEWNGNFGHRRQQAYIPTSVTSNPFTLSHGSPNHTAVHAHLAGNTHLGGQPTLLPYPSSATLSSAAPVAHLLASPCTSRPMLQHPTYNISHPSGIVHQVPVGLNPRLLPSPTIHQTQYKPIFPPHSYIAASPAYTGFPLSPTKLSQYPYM
Assay [6] has as its target Mitogen-activated protein kinase 11 (Homo sapiens) (UniProt Q15759). The assay can be described thus: Inhibition of human recombinant p38beta at 40 nM in presence of ATP by radiometric assay relative to control.
Assay [7] deals with T2, Mitogen-activated protein kinase kinase kinase 3 (Homo sapiens) (UniProt Q99759).
T2 sequence (whole entry): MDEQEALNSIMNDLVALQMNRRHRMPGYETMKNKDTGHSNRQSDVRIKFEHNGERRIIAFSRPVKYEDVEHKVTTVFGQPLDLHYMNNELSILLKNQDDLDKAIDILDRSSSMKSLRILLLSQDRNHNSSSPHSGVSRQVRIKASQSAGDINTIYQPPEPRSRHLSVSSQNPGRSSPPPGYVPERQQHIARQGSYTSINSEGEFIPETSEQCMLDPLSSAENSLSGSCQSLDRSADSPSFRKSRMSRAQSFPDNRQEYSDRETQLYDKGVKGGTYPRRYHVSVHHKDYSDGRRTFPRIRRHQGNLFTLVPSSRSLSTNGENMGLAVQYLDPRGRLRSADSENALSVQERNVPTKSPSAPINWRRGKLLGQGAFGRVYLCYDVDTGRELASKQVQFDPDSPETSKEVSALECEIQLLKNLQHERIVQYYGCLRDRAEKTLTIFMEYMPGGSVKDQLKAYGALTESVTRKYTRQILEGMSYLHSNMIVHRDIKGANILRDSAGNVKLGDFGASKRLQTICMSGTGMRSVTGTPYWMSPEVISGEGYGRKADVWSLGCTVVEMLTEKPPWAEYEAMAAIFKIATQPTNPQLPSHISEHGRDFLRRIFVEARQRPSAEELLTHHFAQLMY
Nature of the assay: Inhibition of human recombinant MAP3K3 at 40 nM related to control ULK1.

Assay [8] concerns the target 5'-AMP-activated protein kinase catalytic subunit alpha-1 (Homo sapiens) (UniProt Q13131). The assay can be described thus: Inhibition of human recombinant AMPKa1 at 40 nM in presence of ATP by radiometric assay relative to control. In short, it runs like this:
as §1

In assay [9] the target is Activated CDC42 kinase 1 (Homo sapiens) (UniProt Q07912). Nature of the assay: Inhibition of human recombinant ACK at 500 nM related to control ULK1.
Assay [10] concerns the target Calcium/calmodulin-dependent protein kinase kinase 2 (Homo sapiens) (UniProt Q96RR4). The assay can be described thus: Inhibition of human recombinant CaMKK2 at 500 nM related to control ULK1.
For assay [11], the target named is Serine/threonine-protein kinase N1 (Homo sapiens) (UniProt Q16512). The assay can be described thus: Inhibition of human recombinant PKN1 at 500 nM in presence of ATP by radiometric assay relative to control.
Assay [12] addresses Glycogen synthase kinase-3 beta (Homo sapiens) (UniProt P49841). Nature of the assay: Inhibition of human recombinant GSK3B at 500 nM related to control ULK1.
The target in assay [13] is T3, Mitogen-activated protein kinase kinase kinase 7 (Homo sapiens) (UniProt O43318).
T3 sequence (whole entry): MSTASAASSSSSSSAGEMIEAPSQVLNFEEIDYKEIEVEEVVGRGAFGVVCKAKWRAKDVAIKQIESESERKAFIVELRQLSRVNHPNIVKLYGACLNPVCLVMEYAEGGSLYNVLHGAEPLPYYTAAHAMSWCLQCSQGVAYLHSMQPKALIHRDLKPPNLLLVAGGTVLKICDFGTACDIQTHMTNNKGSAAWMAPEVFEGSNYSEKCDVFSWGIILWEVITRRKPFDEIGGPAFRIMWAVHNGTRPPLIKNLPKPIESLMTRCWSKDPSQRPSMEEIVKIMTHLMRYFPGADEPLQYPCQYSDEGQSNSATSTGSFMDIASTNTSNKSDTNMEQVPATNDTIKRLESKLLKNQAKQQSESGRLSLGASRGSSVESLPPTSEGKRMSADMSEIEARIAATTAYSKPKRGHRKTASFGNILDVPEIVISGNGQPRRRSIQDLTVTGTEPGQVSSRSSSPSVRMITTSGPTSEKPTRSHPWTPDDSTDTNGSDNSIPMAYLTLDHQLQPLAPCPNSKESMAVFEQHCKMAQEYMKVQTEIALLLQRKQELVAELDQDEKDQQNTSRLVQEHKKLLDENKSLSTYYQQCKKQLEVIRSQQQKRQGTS
The assay can be described thus: Inhibition of human recombinant TAK1 at 500 nM in presence of ATP by radiometric assay relative to control.

For assay [14], the target named is Serine/threonine-protein kinase pim-3 (Homo sapiens) (UniProt Q86V86). The assay can be described thus: Inhibition of human recombinant PIM3 at 500 nM related to control ULK1.
Assay [15] deals with Ribosomal protein S6 kinase alpha-3 (Homo sapiens) (UniProt P51812). The assay can be described thus: Inhibition of human recombinant RSK2 at 500 nM related to control ULK1.
Ribosomal protein S6 kinase alpha-3 (Homo sapiens), sequence (P51812 whole entry): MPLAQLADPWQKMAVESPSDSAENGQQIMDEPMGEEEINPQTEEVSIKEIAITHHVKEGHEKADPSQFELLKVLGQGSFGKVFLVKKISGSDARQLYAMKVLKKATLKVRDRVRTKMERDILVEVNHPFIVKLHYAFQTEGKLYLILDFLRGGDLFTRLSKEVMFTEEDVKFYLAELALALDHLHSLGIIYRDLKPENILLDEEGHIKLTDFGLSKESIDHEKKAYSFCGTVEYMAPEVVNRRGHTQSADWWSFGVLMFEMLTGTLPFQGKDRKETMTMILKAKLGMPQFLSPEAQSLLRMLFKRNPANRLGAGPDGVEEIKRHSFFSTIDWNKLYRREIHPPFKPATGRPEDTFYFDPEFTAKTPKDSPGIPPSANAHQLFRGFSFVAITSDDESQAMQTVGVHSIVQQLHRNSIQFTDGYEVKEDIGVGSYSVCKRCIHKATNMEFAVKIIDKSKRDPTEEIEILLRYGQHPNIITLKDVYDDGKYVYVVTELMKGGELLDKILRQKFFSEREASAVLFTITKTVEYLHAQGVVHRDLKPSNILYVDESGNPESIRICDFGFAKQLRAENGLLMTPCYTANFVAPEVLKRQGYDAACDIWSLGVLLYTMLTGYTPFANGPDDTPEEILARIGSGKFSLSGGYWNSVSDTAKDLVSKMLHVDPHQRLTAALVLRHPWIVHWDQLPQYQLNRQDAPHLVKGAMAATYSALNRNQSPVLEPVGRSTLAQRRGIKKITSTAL

Molecules are shown by their SMILES.

Ephrin type-A receptor 7 (Homo sapiens), sequence (Q15375 28-998 limits assumed): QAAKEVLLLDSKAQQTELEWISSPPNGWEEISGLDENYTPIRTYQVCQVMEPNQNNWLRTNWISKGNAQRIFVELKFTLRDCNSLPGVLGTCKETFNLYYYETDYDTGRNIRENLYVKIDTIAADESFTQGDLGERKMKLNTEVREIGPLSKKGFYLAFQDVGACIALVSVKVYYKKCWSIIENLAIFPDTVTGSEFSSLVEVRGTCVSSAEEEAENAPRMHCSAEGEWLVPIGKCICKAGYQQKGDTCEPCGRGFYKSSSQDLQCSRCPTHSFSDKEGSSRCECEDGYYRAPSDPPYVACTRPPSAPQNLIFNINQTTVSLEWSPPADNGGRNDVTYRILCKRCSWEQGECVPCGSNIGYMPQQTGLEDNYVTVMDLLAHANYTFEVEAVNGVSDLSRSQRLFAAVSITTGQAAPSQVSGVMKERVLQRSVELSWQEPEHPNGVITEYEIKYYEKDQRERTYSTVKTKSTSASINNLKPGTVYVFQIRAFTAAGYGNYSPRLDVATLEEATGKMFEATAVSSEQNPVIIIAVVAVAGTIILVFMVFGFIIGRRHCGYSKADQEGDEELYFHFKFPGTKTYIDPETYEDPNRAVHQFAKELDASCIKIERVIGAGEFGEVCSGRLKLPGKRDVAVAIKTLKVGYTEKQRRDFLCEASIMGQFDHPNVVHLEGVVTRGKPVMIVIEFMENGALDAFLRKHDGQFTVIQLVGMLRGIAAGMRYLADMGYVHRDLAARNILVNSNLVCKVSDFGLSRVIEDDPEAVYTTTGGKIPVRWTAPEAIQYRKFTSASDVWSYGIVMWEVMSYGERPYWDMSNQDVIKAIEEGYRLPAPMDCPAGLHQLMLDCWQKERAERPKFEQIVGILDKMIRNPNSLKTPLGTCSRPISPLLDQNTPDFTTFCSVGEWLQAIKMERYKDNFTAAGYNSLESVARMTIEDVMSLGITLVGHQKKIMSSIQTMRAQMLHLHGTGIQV
Glycogen synthase kinase-3 beta (Homo sapiens), sequence (P49841 whole entry, looked up): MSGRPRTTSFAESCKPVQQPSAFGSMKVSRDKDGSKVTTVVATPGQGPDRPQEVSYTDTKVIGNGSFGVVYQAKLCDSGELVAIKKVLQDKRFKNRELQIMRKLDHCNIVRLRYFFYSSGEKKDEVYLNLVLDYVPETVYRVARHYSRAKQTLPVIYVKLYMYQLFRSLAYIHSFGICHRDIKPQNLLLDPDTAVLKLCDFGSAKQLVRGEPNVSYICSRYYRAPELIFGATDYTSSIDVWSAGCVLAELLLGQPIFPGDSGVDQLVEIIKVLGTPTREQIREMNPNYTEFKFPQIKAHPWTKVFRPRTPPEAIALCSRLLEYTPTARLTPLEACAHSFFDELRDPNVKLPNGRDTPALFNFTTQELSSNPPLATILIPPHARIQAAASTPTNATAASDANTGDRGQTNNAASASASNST
Mitogen-activated protein kinase 11 (Homo sapiens), sequence (Q15759 whole entry): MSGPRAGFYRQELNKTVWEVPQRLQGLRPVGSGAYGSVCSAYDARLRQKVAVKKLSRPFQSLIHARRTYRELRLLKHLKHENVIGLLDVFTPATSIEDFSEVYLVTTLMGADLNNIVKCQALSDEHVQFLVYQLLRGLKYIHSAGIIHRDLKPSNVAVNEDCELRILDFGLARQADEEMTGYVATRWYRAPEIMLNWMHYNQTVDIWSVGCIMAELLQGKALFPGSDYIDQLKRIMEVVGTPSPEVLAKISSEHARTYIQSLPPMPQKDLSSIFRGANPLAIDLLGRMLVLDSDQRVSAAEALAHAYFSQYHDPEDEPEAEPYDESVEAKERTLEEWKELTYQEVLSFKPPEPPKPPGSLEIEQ
Calcium/calmodulin-dependent protein kinase kinase 2 (Homo sapiens), sequence (Q96RR4 2-588 limits assumed): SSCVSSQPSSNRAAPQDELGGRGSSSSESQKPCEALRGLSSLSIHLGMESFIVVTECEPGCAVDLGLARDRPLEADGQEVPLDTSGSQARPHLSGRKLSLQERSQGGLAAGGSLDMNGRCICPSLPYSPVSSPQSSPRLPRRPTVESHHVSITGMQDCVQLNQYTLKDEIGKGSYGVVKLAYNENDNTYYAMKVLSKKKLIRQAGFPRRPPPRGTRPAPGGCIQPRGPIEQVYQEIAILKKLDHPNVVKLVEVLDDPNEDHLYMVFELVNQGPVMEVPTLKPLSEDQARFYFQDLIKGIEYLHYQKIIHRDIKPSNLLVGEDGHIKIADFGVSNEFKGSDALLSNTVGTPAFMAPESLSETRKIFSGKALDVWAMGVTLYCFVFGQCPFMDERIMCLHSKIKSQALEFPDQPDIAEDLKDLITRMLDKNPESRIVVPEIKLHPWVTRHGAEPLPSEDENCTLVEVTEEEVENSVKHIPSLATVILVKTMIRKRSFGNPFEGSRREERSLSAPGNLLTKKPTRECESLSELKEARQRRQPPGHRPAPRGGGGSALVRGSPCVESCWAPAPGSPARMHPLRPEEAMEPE

As to `CC(C)[C@H](NC(=O)c1cc(-c2cnn3cc(-c4ccc(OCCN5CCCCC5)cc4)cnc23)cs1)C(F)(F)F`, the inhibition in [1] worked out at 0%; in assay [2], 4%. The fold change (FC) was 0.06 in assay [3] and 0.07 in assay [4].

For `O=C(N[C@@H](C1CC1)C(F)(F)F)c1cc(-c2cnn3cc(-c4ccc(F)cc4)cnc23)cs1`, the inhibition amounted to 5% in [5], 10% in assay [6] and 8% in assay [8]. The fold change (FC) in [7] is 0.

`CNC(=O)c1ccccc1Oc1nc(Nc2cc(OC)c(OC)c(OC)c2)ncc1Br`: the fold change (FC) in assay [9] was 0.42; in assay [10], 0.05; in assay [12], 0; in assay [14], 0; in assay [15] it was 0.5. For the same compound, the inhibition in [11] was determined as 0%; in assay [13] it was 2%.

In general, inhibition refers to the share of the control response that was lost under treatment.

The values are drawn from ChEMBL document CHEMBL5653631, “A Potent and Selective ULK1 Inhibitor Suppresses Autophagy and Sensitizes Cancer Cells to Nutrient Stress” (iScience, 2018).
